From ChEMBL document CHEMBL1641444, “Synthesis and evaluation of 6-[1-(2-[(18)F]fluoro-3-pyridyl)-5-methyl-1H-1,2,3-triazol-4-yl]quinoline for positron emission tomography imaging of the metabotropic glutamate receptor type 1 in brain” (Bioorg Med Chem, 2011) come the findings set out here.

Test [1] concerns the target Metabotropic glutamate receptor 1 (Rattus norvegicus) (UniProt P23385). As to the kind of experiment: Binding affinity to mGluR1 in Sprague-Dawley rat cerebellum at 0.023 nM after 30 mins by autoradiography. The conditions noted are these: tested as the 18F-labelled form. It counts as tissue-based. The essentials: (§1)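 Rat brain sections were preincubated 3 × 5 min at room temperature in 50 mM Tris–HCl, pH 7.4, with 1.2 mM MgCl2 and 2 mM CaCl2. They were then incubated 30 min at room temperature in fresh buffer with 0.023 nM [18F]ligand, alone or with MPEP at two levels. Sections were washed 3 × 5 min in cold buffer, rinsed in cold water and dried. Imaging-plate autoradiography followed; regional PSL/mm2 was taken minus 1.5 PSL/mm2 background. Means ± SD, n = 6–8 per group.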

The target is the same in test [2]. Briefly: Binding affinity to mGluR1 in Sprague-Dawley rat thalamus at 0.023 nM after 30 mins by autoradiography. In kind it is tissue-based. Conditions: tested as the 18F-labelled form. The essentials: as §1
Test [3] shares this target. As to the kind of experiment: Binding affinity to mGluR1 in Sprague-Dawley rat hippocampus at 0.023 nM after 30 mins by autoradiography. In kind it is tissue-based. Conditions: tested as the 18F-labelled form. The essentials: as §1
The target is the same in test [4]. Briefly: Binding affinity to mGluR1 in Sprague-Dawley rat olfactory bulb at 0.023 nM after 30 mins by autoradiography. The conditions noted are these: tested as the 18F-labelled form. The essentials: as §1
Test [5] shares this target. As to the kind of experiment: Binding affinity to mGluR1 in Sprague-Dawley rat striatum at 0.023 nM after 30 mins by autoradiography. The conditions noted are these: tested as the 18F-labelled form. The essentials: as §1
Test [6] shares this target. As to the kind of experiment: Binding affinity to mGluR1 in Sprague-Dawley rat cerebral cortex at 0.023 nM after 30 mins by autoradiography. It counts as tissue-based. The conditions noted are these: tested as the 18F-labelled form. The essentials: as §1
For test [7] the target is unchanged. As to the kind of experiment: Binding affinity to mGluR1 in Sprague-Dawley rat pons-medulla at 0.023 nM after 30 mins by autoradiography. The conditions noted are these: tested as the 18F-labelled form. The essentials: as §1
Test [8] has the same target. Briefly: Binding affinity to mGluR1 in Sprague-Dawley rat whole brain assessed as reduction of total radioactivity at 0.023 nM after 30 mins by autoradiography in presence of mGluRl antagonist FPTQ. Also noted: scale not given: the % may be the effect or the level left.
The target is the same in test [9]. As to the kind of experiment: Binding affinity to mGluR1 in Sprague-Dawley rat whole brain at 0.023 nM after 30 mins by autoradiography in presence of mGluRl antagonist JNJ-16259685. The essentials: (§2)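 Sections were incubated as for the regional assay: 0.023 nM [18F]ligand, 30 min at room temperature, in 50 mM Tris–HCl pH 7.4 with MgCl2 and CaCl2, after 3 × 5 min preincubation. Unlabeled ligand or JNJ-16259685 was co-incubated to define specific binding. Sections were washed cold and exposed to imaging plates. ROIs covered the whole brain; values are PSL/mm2 minus background. n = 6–8.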

Test [10] shares this target. Briefly: Binding affinity to mGluR1 in Sprague-Dawley rat whole brain at 0.023 nM after 30 mins by autoradiography in presence of mGluRl antagonist FPTQ. The essentials:
as §2

Test [11] shares this target. Briefly: Binding affinity to mGluR1 in Sprague-Dawley rat cerebellum at 0.023 nM after 30 mins by autoradiography in presence of 1 uM of mGluR5 antagonist MPEP. It counts as tissue-based. Conditions: tested as the 18F-labelled form. The essentials:
as §1

Test [12] has the same target. As to the kind of experiment: Binding affinity to mGluR1 in Sprague-Dawley rat thalamus at 0.023 nM after 30 mins by autoradiography in presence of 1 uM of mGluR5 antagonist MPEP. In kind it is tissue-based. The conditions noted are these: tested as the 18F-labelled form. The essentials: as §1
Test [13] shares this target. Briefly: Binding affinity to mGluR1 in Sprague-Dawley rat hippocampus at 0.023 nM after 30 mins by autoradiography in presence of 1 uM of mGluR5 antagonist MPEP. Conditions: tested as the 18F-labelled form. It counts as tissue-based. The essentials: as §1
Test [14] shares this target. Briefly: Binding affinity to mGluR1 in Sprague-Dawley rat olfactory bulb at 0.023 nM after 30 mins by autoradiography in presence of 1 uM of mGluR5 antagonist MPEP. The conditions noted are these: tested as the 18F-labelled form. The essentials: as §1
For test [15] the target is unchanged. Briefly: Binding affinity to mGluR1 in Sprague-Dawley rat striatum at 0.023 nM after 30 mins by autoradiography in presence of 1 uM of mGluR5 antagonist MPEP. In kind it is tissue-based. Conditions: tested as the 18F-labelled form. The essentials: as §1
Test [16] shares this target. As to the kind of experiment: Binding affinity to mGluR1 in Sprague-Dawley rat cerebral cortex at 0.023 nM after 30 mins by autoradiography in presence of 1 uM of mGluR5 antagonist MPEP. The conditions noted are these: tested as the 18F-labelled form. In kind it is tissue-based. The essentials:
as §1

The target is the same in test [17]. Briefly: Binding affinity to mGluR1 in Sprague-Dawley rat pons-medulla at 0.023 nM after 30 mins by autoradiography in presence of 1 uM of mGluR5 antagonist MPEP. The conditions noted are these: tested as the 18F-labelled form. The essentials: as §1
Test [18] has the same target. As to the kind of experiment: Binding affinity to mGluR1 in Sprague-Dawley rat cerebellum at 0.023 nM after 30 mins by autoradiography in presence of 10 uM of mGluR5 antagonist MPEP. In kind it is tissue-based. The conditions noted are these: tested as the 18F-labelled form. The essentials: as §1
For test [19] the target is unchanged. As to the kind of experiment: Binding affinity to mGluR1 in Sprague-Dawley rat thalamus at 0.023 nM after 30 mins by autoradiography in presence of 10 uM of mGluR5 antagonist MPEP. Conditions: tested as the 18F-labelled form. The essentials: as §1
For test [20] the target is unchanged. As to the kind of experiment: Binding affinity to mGluR1 in Sprague-Dawley rat hippocampus at 0.023 nM after 30 mins by autoradiography in presence of 10 uM of mGluR5 antagonist MPEP. In kind it is tissue-based. Conditions: tested as the 18F-labelled form. The essentials: as §1
The target is the same in test [21]. As to the kind of experiment: Binding affinity to mGluR1 in Sprague-Dawley rat olfactory bulb at 0.023 nM after 30 mins by autoradiography in presence of 10 uM of mGluR5 antagonist MPEP. Conditions: tested as the 18F-labelled form. The essentials:
as §1

Test [22] shares this target. As to the kind of experiment: Binding affinity to mGluR1 in Sprague-Dawley rat striatum at 0.023 nM after 30 mins by autoradiography in presence of 10 uM of mGluR5 antagonist MPEP. Conditions: tested as the 18F-labelled form. It counts as tissue-based. The essentials:
as §1

Test [23] has the same target. Briefly: Binding affinity to mGluR1 in Sprague-Dawley rat cerebral cortex at 0.023 nM after 30 mins by autoradiography in presence of 10 uM of mGluR5 antagonist MPEP. In kind it is tissue-based. Conditions: tested as the 18F-labelled form. The essentials:
as §1

Test [24] shares this target. As to the kind of experiment: Binding affinity to mGluR1 in Sprague-Dawley rat pons-medulla at 0.023 nM after 30 mins by autoradiography in presence of 10 uM of mGluR5 antagonist MPEP. The conditions noted are these: tested as the 18F-labelled form. The essentials: as §1
For test [25] the target is unchanged. Briefly: Binding affinity to mGluR1 in Sprague-Dawley rat brain assessed as decrease of total binding at 0.023 nM after 30 mins by autoradiography in presence of 10 uM of mGluR5 antagonist MPEP. In kind it is tissue-based. The arrangement: scale not given: the % may be the effect or the level left. The essentials: as §1
The target in test [26] is T1, Metabotropic glutamate receptor 1 (Homo sapiens, UniProt Q13255). Briefly: Binding affinity to human mGluR1.
T1 sequence (Q13255 whole entry): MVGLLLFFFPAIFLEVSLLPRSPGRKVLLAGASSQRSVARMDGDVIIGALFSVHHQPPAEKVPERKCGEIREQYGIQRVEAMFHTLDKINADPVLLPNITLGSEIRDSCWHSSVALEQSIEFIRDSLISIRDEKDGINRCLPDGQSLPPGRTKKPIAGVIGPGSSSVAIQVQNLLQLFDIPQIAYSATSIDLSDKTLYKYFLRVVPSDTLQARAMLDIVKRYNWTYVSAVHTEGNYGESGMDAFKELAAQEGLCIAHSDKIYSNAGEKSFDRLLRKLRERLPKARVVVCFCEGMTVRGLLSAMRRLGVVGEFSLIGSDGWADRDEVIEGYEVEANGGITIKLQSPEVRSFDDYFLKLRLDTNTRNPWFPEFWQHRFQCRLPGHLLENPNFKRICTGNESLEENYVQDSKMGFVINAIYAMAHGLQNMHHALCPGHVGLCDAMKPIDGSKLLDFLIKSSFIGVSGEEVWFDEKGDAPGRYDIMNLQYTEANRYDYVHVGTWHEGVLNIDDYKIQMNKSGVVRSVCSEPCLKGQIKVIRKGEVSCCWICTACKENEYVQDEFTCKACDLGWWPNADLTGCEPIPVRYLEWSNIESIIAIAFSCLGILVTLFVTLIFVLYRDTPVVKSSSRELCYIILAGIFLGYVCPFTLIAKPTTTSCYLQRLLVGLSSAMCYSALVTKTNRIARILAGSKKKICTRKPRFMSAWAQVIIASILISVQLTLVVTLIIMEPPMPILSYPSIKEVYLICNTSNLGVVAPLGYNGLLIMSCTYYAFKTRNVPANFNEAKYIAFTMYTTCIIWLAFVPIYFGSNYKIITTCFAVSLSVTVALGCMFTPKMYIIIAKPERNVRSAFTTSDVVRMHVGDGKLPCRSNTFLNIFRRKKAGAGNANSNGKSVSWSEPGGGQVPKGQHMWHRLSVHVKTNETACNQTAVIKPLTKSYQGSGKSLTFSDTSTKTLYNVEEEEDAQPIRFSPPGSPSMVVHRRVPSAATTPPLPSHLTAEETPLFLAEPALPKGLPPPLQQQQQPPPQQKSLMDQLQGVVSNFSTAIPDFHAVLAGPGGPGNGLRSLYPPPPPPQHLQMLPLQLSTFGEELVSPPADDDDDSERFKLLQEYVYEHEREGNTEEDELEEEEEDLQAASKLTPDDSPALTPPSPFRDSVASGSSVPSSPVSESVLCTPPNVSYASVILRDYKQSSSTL
Test [27] deals with Metabotropic glutamate receptor 1 (Mus musculus, UniProt P97772). As to the kind of experiment: Binding affinity to mouse mGluR1.
Metabotropic glutamate receptor 1 (Mus musculus, UniProt P97772), sequence (P97772 whole entry): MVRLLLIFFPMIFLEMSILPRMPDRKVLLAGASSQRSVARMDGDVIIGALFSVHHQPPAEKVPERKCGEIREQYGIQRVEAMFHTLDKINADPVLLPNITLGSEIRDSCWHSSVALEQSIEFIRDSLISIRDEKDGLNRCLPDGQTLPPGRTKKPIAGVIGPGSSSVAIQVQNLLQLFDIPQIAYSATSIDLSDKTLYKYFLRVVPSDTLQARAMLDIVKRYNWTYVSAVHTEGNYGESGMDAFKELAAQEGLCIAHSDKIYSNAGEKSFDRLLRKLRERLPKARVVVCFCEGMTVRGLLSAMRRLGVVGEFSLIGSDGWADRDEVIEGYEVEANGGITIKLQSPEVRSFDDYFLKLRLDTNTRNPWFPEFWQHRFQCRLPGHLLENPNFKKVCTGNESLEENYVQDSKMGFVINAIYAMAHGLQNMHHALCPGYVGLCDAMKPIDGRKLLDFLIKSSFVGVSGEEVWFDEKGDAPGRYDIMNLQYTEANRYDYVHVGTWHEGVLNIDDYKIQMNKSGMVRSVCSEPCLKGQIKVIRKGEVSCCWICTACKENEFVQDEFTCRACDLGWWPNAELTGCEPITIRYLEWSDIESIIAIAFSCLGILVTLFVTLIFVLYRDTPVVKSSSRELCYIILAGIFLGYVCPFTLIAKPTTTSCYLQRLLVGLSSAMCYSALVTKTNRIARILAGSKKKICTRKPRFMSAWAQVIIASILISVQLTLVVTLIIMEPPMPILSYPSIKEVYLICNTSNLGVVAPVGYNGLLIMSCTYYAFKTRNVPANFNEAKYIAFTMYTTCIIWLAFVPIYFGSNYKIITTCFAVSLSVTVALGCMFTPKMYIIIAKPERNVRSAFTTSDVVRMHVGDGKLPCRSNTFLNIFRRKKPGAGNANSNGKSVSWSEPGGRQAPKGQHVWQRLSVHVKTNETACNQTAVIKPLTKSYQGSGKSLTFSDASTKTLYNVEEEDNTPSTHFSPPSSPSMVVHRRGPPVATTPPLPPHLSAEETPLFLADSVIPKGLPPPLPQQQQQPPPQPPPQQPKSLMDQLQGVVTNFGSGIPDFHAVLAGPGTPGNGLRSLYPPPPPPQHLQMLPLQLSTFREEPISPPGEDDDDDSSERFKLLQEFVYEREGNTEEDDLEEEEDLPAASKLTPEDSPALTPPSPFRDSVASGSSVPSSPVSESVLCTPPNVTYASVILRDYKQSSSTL
Test [28] has as its target T1, Metabotropic glutamate receptor 1. As to the kind of experiment: Binding affinity to mGluR1.

Metabotropic glutamate receptor 1 (Rattus norvegicus), sequence (P23385 19-1199 limits assumed): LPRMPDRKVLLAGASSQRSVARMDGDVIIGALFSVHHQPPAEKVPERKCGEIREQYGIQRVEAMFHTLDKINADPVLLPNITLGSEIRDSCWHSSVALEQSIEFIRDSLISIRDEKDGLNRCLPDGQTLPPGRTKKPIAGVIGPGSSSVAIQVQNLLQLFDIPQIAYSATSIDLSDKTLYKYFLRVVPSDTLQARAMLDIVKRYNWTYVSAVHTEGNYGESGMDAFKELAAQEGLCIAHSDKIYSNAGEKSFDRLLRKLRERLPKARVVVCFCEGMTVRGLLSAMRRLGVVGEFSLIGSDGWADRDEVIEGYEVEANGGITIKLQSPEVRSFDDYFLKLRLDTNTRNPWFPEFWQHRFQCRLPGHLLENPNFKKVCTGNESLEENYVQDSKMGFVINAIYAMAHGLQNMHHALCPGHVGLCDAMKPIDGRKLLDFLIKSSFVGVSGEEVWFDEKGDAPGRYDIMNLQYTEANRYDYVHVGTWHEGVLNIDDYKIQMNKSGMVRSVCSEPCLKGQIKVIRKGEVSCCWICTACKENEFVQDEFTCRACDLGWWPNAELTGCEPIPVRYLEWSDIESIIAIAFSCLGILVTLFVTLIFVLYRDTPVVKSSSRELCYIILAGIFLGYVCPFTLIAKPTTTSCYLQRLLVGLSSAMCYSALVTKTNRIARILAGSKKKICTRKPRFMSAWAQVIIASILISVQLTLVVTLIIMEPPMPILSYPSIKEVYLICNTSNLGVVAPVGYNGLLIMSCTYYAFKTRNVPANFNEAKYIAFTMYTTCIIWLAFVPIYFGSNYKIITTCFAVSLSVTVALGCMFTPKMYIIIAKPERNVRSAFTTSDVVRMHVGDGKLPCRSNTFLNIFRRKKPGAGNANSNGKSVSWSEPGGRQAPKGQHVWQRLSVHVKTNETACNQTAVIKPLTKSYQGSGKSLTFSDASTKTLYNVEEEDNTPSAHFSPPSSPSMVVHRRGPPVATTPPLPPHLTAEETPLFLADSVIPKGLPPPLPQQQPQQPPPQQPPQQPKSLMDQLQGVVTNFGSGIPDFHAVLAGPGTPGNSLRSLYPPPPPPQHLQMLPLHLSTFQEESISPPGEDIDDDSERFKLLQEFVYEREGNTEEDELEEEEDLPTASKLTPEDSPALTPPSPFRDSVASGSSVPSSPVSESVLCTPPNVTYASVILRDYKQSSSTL

Usually IC50 stands for the midpoint of a concentration-inhibition curve. Take `Cc1c(-c2ccc3ncccc3c2)nnn1-c1cccnc1F`: the Activity was found to be 409 PSL/mm2 in [1]; 189 PSL/mm2 in [2]; 112 PSL/mm2 in test [3]; 88.7 PSL/mm2 in test [4]; 70.7 PSL/mm2 in test [5]; 28.2 PSL/mm2 in test [6]. Also, the Activity was 17.5 PSL/mm2 in test [7]; under 3% in test [8]; 0.5 PSL/mm2 in [9]; 0.6 PSL/mm2 in [10]; 398 PSL/mm2 in [11]; 169 PSL/mm2 in test [12]. Further, the Activity in test [13] is 97.4 PSL/mm2; in test [14], 76 PSL/mm2; in test [15], 61.7 PSL/mm2; in test [16] it was 23.6 PSL/mm2; in [17], 15.2 PSL/mm2; in test [18], 285 PSL/mm2. In addition, the Activity in test [19] amounted to 116 PSL/mm2; in test [20] it was 69.4 PSL/mm2; in [21] it was 49 PSL/mm2; in [22] it was 40.1 PSL/mm2; in [23], 15.7 PSL/mm2; in [24], 9.5 PSL/mm2. For the same compound, the Activity in test [25] was found to be 30%. The IC50 worked out at 3.6 nM in test [26] and 1.4 nM in test [27].

A word on the Ki: it is a measure of affinity in units of concentration, obtained from inhibition or displacement. As to `CCc1cc2cc(C(=O)[C@H]3CC[C@@H](OC)CC3)ccc2nc1[11CH3]`, in [28], the Ki was 0.87 nM.

With `CO[C@H]1CC[C@@H](C(=O)c2ccc3nc4c(cc3c2)CCCO4)CC1`, in test [28], the Ki came out at 0.34 nM.

For the compound `CCCN1Cc2cc(-c3nnn(-c4cccnc4[18F])c3C)ccc2C1=O`, the Ki in [28] was 0.4 nM.

Take `COCCN([11CH3])Cc1ccc2nc3sc(C(=O)N(C)C4CCCCC4)cn3c2c1`: the affinity in test [28] corresponds to a Ki of 4.8 nM.
